The series relates to MS2 coat protein. Kind of series: apparent Kd, MS2 coat protein; higher = weaker binding; RNA-MaP array; FMN 200 µM where present. The method in brief: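 Designs were transcribed by stalled E. coli RNA polymerase on Illumina sequencing-chip clusters. They were titrated with SNAP-549-labelled MS2 coat protein from 0.7 or 1.5 nM, doubling to 3 µM, without and then with constant ligand. Buffer: 100 mM Tris-HCl pH 7.5, 80 mM KCl, 4 mM MgCl2, BSA, DTT, yeast tRNA, Tween-20. Green signal was normalised to red-channel RNA signal and control-cluster median Fmax. Apparent Kd is the median of filtered per-cluster binding-curve fits.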

[1] abbreviates: designed as: ON switch for flavin mononucleotide, no ligand.
Where [2] appears, read: ligand present: flavin mononucleotide, designed as: ON switch for flavin mononucleotide.
The mark [3] stands for this setting: designed as: OFF switch for flavin mononucleotide, no ligand.
Where [4] appears, read: ligand present: flavin mononucleotide, designed as: OFF switch for flavin mononucleotide.

Regarding “GCACGAGACUAAGGAUAUGGAGUGUCUACAUUAAACAUGAGGAUCACCCAUGUAGAGAGUAUGAUUCAGAAGGUAGAGACGUGC”, the “apparent Kd” value reads like this: under setting [1], 53.6 nM; under setting [2], 25.2 nM.
“GUCAGCUCGUGAGGAUAUCCAACACUGCUUCGGCAGUGUAUUAAGAUCACAUGAGGAUCACCCAUGUAGAAGGCACGAGCUGAU”: the “apparent Kd” value runs as follows: under setting [3], 6.48 nM; under setting [4], 7.55 nM.
For “GAACGUGAGACGACCGUGGGUACAUGAGGAUCACCCAUGUGCAGAAGGCGAAUAUGACGAUGUGUCGAGGAUAUGCACAGCUCA”, the “apparent Kd” value by setting is: under setting [3], 22.4 nM; under setting [4], 97.6 nM.
In the case of “AUGAAAGUAACACAGGAUAUCGAGGAUACAACAUGAGGAUCACCCAUGUACAUACGAACGUAUAACGAGAAGGGUGGAUGAUCUUC”, the “apparent Kd” value is 244 nM under setting [1] and 639 nM under setting [2].
On to “AGCGGAGACAUGAGGAUCACCCAUGUCAGUGCCGGCGAUACCAGAAGGCCCGGCGGGCCUCGCCGGGAGGAUAUGGGUUCAACA”, for which the “apparent Kd” value turned out to be 13.1 nM under setting [1] and 8.39 nM under setting [2].
On the same counts, the results for “GGACUGGACUAGAAGGGUGAUGCGCUCGCAGACACAGGAUAUAGUCACAUGAGGAUCACCCAUGUCGGUCCAUGUAAAGAAACU” are 20.2 nM and 14.8 nM.
In the case of “AAAACACAUGAGGAUCACCCAUGUAUCUGGACCAUAGGAUAUCCGCGCCCACUAGGGUGUGGAGAAGGGUGAGCCC”, the “apparent Kd” value runs as follows: under setting [1], 204 nM; under setting [2], 245 nM.
Regarding “UGUUGUAUUACAGGAUAUCUAUUAGUUUUAAUUAGAGAAGGGUAUUCACAUGAGGAUCACCCAUGUAUAUACGAGGAAGUUGUG”, the “apparent Kd” value is, setting by setting: under setting [1], 39.1 nM; under setting [2], 42.2 nM.
For “AUACAUGAGGAUCACCCAUGUUACUGGGUCUUUUUAGAACGUAGAAGGAUGAUAUUAUAAAUAUCAUAGGAUAUACUAUAUUGU”, the “apparent Kd” value under setting [3] is 52 nM and the “apparent Kd” value under setting [4] was determined as 59.5 nM.
As to “CUUUUGUGAGGAUAUCAGUAGUAAAUAAAUAAAUUUACUACUGAGAAGGCACAUGAGGAUCACCCAUGUUCCUC”, the “apparent Kd” value by setting is: under setting [3], 39.1 nM; under setting [4], 292 nM.
Turning to “AUCUCAGGACGAGGAUAUCAAUACAUGAGGAUCACCCAUGUAUGAUUACUGUGAUCCUCUAAGGCUGAGAAGGCGUCCCAAUUA”, the “apparent Kd” value under setting [3] was determined as 20.4 nM and the “apparent Kd” value under setting [4] was found to be 8.37 nM.
Regarding “GUACUACCCACAGAUAACUUAGCCAGAAGGGUCUACAUGAGGAUCACCCAUGUGGUCCAAAGUGGACAGGAUAUGGAAACGGUU”, the “apparent Kd” value reads like this: under setting [3], 139 nM; under setting [4], 12.2 nM.
For “UCUCAUAUGCAGGAUAUCCAUGGCGGGCGGAGAGGAGAAGGGCAUACAUGAGGAUCACCCAUGUGUCCCGUGGG”, the “apparent Kd” value was determined as 27.2 nM under setting [3] and 41.2 nM under setting [4].
For “CUAUAUUAGUAGAAGGACGGAGAGUAUGUAGUCGUAGGAUAUACAUAAGACAUGAGGAUCACCCAUGUGUGUAUGUUGGGUAUG”, the “apparent Kd” value turned out to be 9.66 nM under setting [3] and 8.03 nM under setting [4].
Take “GGUGAAUGAACAUGAGGAUCACCCAUGUACAGGAAACUGAAUGAGGAUAUCCAUAGCAAAGCUAUGGAGAAGGCAUGGGUCACC”: the “apparent Kd” value was determined as 302 nM under setting [1] and 99.8 nM under setting [2].
For the sequence “UGUGAGUUGAUGUUAGAUCGGAGUACAUGAGGAUCACCCAUGUAGGAUAUUCAAAGACGCAGAUAGAAGAAGGACAUAGGUUUC”, the “apparent Kd” value under setting [3] was determined as 15.2 nM and the “apparent Kd” value under setting [4] was determined as 14.3 nM.
Take “AAACACGGACAUGAGGAUCACCCAUGUGGCGAAAGCCUUGGGAGAAGGCAGUAUGCAAAGCAUUCUGAGGAUAUUCAUACCGUG”: the “apparent Kd” value runs as follows: under setting [1], 926 nM; under setting [2], 68.9 nM.
“UGAGAUGUAGUAGGAUAUCAGGUUACAUGAGGAUCACCCAUGUUAGAUUGGUGGAUAGAUGUUGAUGAGAAGGACUUUUGAGUG”: the “apparent Kd” value was 66.7 nM under setting [3] and 116 nM under setting [4].
For the sequence “GAAAACAGAGGAUAUACAUAAGCUAGACGAAAGUCUAGCAAACAUGAGGAUCACCCAUGUAGAAGGCUGAAGAA”, the “apparent Kd” value under setting [3] came to 37.6 nM and the “apparent Kd” value under setting [4] came out at 36.3 nM.
“CCCUAGGUAGGAUAUACUUGGACUCGGCUGAUGUGCCUAAAACAUGAGGAUCACCCAUGUAGAAGGACUAAGGC”: the “apparent Kd” value was 12.6 nM under setting [3] and 11.6 nM under setting [4].
“CAGGAUAGAGGAUAUACAUAGAUACAGAUUCAUGUGAUCCUACAUGAGGAUCACCCAUGUAGAAGGCUAUCCUG”: the “apparent Kd” value under setting [3] was determined as 315 nM and the “apparent Kd” value under setting [4] amounted to 39.5 nM.
Regarding “UAAAAGGCAGGAUAUGCAGGUGACCCGACUCGCCGGGCUAAACAUGAGGAUCACCCAUGUAGAAGGGCCAAAAG”, the “apparent Kd” value is, setting by setting: under setting [3], 15.7 nM; under setting [4], 43.6 nM.
On to “CAAUGUCAAAAGGAUAUUGCCAGCAUAAAUGGUCGAGAAGGUUUGACAUGAGGAUCACCCAUGUAAUGAACCUG”, for which the “apparent Kd” value stood at 14.6 nM under setting [3] and 51.2 nM under setting [4].
For the sequence “AUUUGAAUGUCAGGAUAUGGUAGAUUAUUCUUAUCAGAAGGGAUAAUUAUACUCAAGUACAUGAGGAUCACCCAUGUUAAAUCA”, the “apparent Kd” value under setting [1] turned out to be 12 nM and the “apparent Kd” value under setting [2] is 12.6 nM.
Take “UUAUGUUUUGUAGGAUAUCAUUAGUUAUGUAUUAUAAUUGAAAUUUUGAUUUGAGAAGGACAUUUACAUGAGGAUCACCCAUGU”: the “apparent Kd” value by setting is: under setting [3], 13.4 nM; under setting [4], 9.92 nM.
As for “UUCUUUGUUGUGAGGAUAUCGUAUUCUUUUUGUUACGAGAAGGCACAUGAGGAUCACCCAUGUUUCUUGAUGUU”, the “apparent Kd” value reads like this: under setting [3], 16.9 nM; under setting [4], 45.8 nM.
In the same order, the values of “UAUAUGUGAGGAUAUCAGGUGUGCUAGCGAACUGGUACAUCUGAGAAGGCACAUGAGGAUCACCCAUGUAUCUU” are 27.7 nM and 105 nM.
With “CGAAACUACGAGAAGGACAUGUGGUCCUUCAGUUACAUGAGGAUCACCCAUGUAGGAUAUCGUAGUUUCAGGAUCGUGAGAUCU”, the “apparent Kd” value was found to be 38.7 nM under setting [3] and 9.81 nM under setting [4].
For the sequence “CGUUUUAAACAAGGAUAUCAUUUGUGUACAAGUUUUACAUGAGGAUCACCCAUGUUAAAUGGUUUUGAGAAGGUGUUUAGAACG”, the “apparent Kd” value came out at 31.1 nM under setting [1] and 25 nM under setting [2].
As for “UUAAAACGUGUGAGGAUAUCGAGAGUAGCUGAUCUCGAGAAGGCACAUGAGGAUCACCCAUGUGGCCUGCACCG”, the “apparent Kd” value was found to be 14.6 nM under setting [3] and 14.7 nM under setting [4].
In the same order, the values of “ACGGCAGUCGAAGGAUAUGGUUACAUGAGGAUCACCCAUGUCUAGGUUCUUAAAUAGUAUAAUUUCCAGAAGGUCGAAGGCCUA” are 29.4 nM and 35.5 nM.
Regarding “CGUUAUGAUAGAGGAUAUGUAAUACAUGAGGAUCACCCAUGUUACAUGGGUAAUAUUAAUAAUUAACAGAAGGCUAUCCUUUCG”, the “apparent Kd” value was 484 nM under setting [3] and 149 nM under setting [4].
For “AGGAAGUAAGGAUAUGCUGCUCGUCACUUGCGUGAUGAGUAGCAGAAGGUACAUGAGGAUCACCCAUGUAAAGA”, the “apparent Kd” value under setting [3] was found to be 23.7 nM and the “apparent Kd” value under setting [4] was found to be 20.6 nM.
As to “AAGGACUGUAAAUUAACUCAAAUACAUGAGGAUCACCCAUGUAAGGAUAUCGUCAGGAAUACUGACGAGAAGGUACAUCAGUCC”, the “apparent Kd” value under setting [3] turned out to be 15.6 nM and the “apparent Kd” value under setting [4] was found to be 20.8 nM.
As to “CUUAUGUGAGGAUAUGGUGUUGGUCACAGGAAAAAGAUUCUCCAGAAGGCACAUGAGGAUCACCCAUGUAGUGA”, the “apparent Kd” value by setting is: under setting [3], 89.4 nM; under setting [4], 71.2 nM.
“UCCUGGCGAGGAUAUACAAUGUUUUUCGCGUGUUGUUGCGAACAUGAGGAUCACCCAUGUAGAAGGUGCUACUG”: the “apparent Kd” value runs as follows: under setting [3], 278 nM; under setting [4], 225 nM.
